The results in this text go back to ChEMBL document CHEMBL1144666, “Indoleamine 2,3-dioxygenase is the anticancer target for a novel series of potent naphthoquinone-based inhibitors” (J Med Chem, 2008).

Activity calls are given as the source filed them. The rule behind the calls is not given here.

In general, IC50 refers to the concentration that gives 50% inhibition. One may read the Ki as a dissociation constant, usually derived from enzyme kinetics or from competition with a known ligand.

One assay addresses T1, Indoleamine 2,3-dioxygenase 1 (Homo sapiens, UniProt P14902). Briefly: Inhibition of purified human recombinant IDO.
Details: not given
As to `CC1(C)C=CC2=C(O1)C(=O)c1ccccc1C2=O` [DEHYDRO-ALPHA-LAPACHONE], the IC50 is 214 nM.

Regarding `CC1(C)C=CC2=C(O1)C(=O)c1cccc(O)c1C2=O`, the concentration for half-maximal inhibition (IC50) stood at 190 nM. `CC1(C)OC2=C(C(=O)c3ccccc3C2=O)C(OCc2ccccc2)C1O` (stereo not given): the IC50 is 1090 nM.

For the compound `CC1(C)OC2=C(C(=O)c3ccccc3C2=O)C(N2CCOCC2)C1O` (trans isomer), the IC50 is 361 nM. With `CC1(C)OC2=C(C(=O)c3ccccc3C2=O)C(SCc2ccccc2)C1O` (cis isomer), the IC50 came to 3450 nM. Still for that read-out and setting: the same measure for `C=CCNC1C2=C(OC(C)(C)C1O)C(=O)c1ccccc1C2=O` (trans isomer): 186 nM; for `CC1(C)OC2=C(C(=O)c3ccccc3C2=O)C(N2CCOCC2)C1O` (cis isomer): 1100 nM. On the same count and under the same terms, the same measure for `COc1cccc2c1C(=O)C1=C(OC(C)(C)C=C1)C2=O`: 2130 nM. As to `O=c1ccoc2ccccc12`, the outcome was inactive.

As to `CC1=CC(=O)C=CC1=O`, the result was inactive. For `CC1(C)C=CC2=C(O1)C(=O)c1c(O)cccc1C2=O`, the IC50 came out at 121 nM. On the same count and under the same terms, next, `CC1(C)C=CC2=C(O1)C(=O)c1cc(O)ccc1C2=O`: 2050 nM; `COC1C2=C(OC(C)(C)C1O)C(=O)c1ccccc1C2=O` (cis isomer): 976 nM.

With `COc1cccc2c1C(=O)C1=C(C=CC(C)(C)O1)C2=O`, the IC50 is 2920 nM. On the same count and under the same terms, the same measure for `O=C1C=Cc2ccccc2C1=O` [1,2-NAPHTHOQUINONE]: 7100 nM; for `COc1ccc2c(c1)C(=O)C1=C(OC(C)(C)C=C1)C2=O`: 3020 nM. Still for that read-out and setting: next, `COC1C2=C(OC(C)(C)C1O)C(=O)c1ccccc1C2=O` (trans isomer): 3960 nM. As to `CC1=C(C/C=C(\C)CCC[C@H](C)CCC[C@H](C)CCCC(C)C)C(=O)c2ccccc2C1=O`, the outcome was inactive. With `O=C1C=C(O)C(=O)c2ccccc21` [LAWSONE], the IC50 came to 675000 nM. On the same count and under the same terms, the same measure for `O=C1C=CC(=O)c2c(O)cccc21` [JUGLONE]: 1000 nM. Still for that read-out and setting: the same measure for `CC1(C)OC2=C(C(=O)c3ccccc3C2=O)C(O)C1Br` (stereo not given): 512 nM; for `COC1=CC(=O)c2ccccc2C1=O` [2-Methoxy-1,4-naphthoquinone]: 720 nM.

`CC1=C(SC[C@H](NC(=O)CC[C@H](N)C(=O)O)C(=O)NCC(=O)O)C(=O)c2ccccc2C1=O`: the IC50 is 880 nM. Same read-out and setting: the same measure for `CCCCN[C@H]1C2=C(OC(C)(C)[C@H]1O)C(=O)c1ccccc1C2=O`: 130 nM. As for `O=C1C=CC(=O)C(c2ccccc2)=C1`, the outcome was inactive. Take `CC1(C)C=CC2=C(O1)C(=O)c1ccc(O)cc1C2=O`: the IC50 was 5520 nM.

On to `Cc1c(SC[C@H](NC(=O)CC[C@H](N)C(=O)O)C(=O)NCC(=O)O)c(O)c2ccccc2c1O`, for which the IC50 is 340 nM.

`CCc1c(C)cc2c(c1O)C(=O)C1=C(C2=O)C(C)(C)C(=O)C(C)(C(=O)OC)O1` (stereo not given): the Ki came to 120 nM. Take `CC1(C)OC2=C(C(=O)c3ccccc3C2=O)C(O)C1O` (stereo not given): the IC50 came out at 1500 nM.

Consider `CCCCNC1C2=C(OC(C)(C)C1O)C(=O)c1ccccc1C2=O` (trans isomer), for which the IC50 is 82 nM. In the case of `COc1ccc2c(c1)C(=O)C1=C(C=CC(C)(C)O1)C2=O`, the IC50 was determined as 933 nM. On the same count and under the same terms, the same measure for `CC1=CC(=O)c2ccccc2C1=O` [MENADIONE]: 1000 nM; for `O=C1C(Cl)=C(Cl)C(=O)c2ccccc21` [Dichlon]: 280 nM. In the case of `CC1(C)OC2=C(C(=O)c3ccccc3C2=O)[C@@H]2O[C@@H]21`, the IC50 worked out at 4950 nM. Turning to `O=C1C=CC(=O)C=C1`, the result was inactive. On to `COC(=O)C1(C)C=CC2=C(O1)C(=O)c1ccccc1C2=O` (stereo not given), for which the IC50 stood at 247 nM. The same measure, in the same setting: the same measure for `CC1(C)CCC2=C(O1)C(=O)c1ccccc1C2=O` [ALPHA-LAPACHONE]: 4340 nM; for `CC1(C)OC2=C(C(=O)c3ccccc3C2=O)C(SCc2ccccc2)C1O` (trans isomer): 2120 nM.

A further assay has as its system Mus musculus. Kind of assay: Antitumor activity in parous MMTV-Neu transgenic FVB mouse assessed as tumor volume at 25 mg/kg, ip qd for 5 days.
Details: not given
It counts as functional, organism-based. Also on record: dose 25 mg/kg. The procedure, abridged:
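Autochthonous mammary tumors in parous FVB MMTV-Neu mice expressing wild-type rat HER2/Neu. Agent given at 25 mg/kg for 5 consecutive days in the first week; paclitaxel cohorts received 13.3 mg/kg i.v. qd 3×/week over the 2-week treatment period. Read-out is fold change in volume of individual tumors, with mean ± SEM per group.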
Turning to `CC1=CC(=O)c2ccccc2C1=O` [MENADIONE], the result was Active.

The subject of a further assay is B16-F10. Kind of assay: Antitumor activity in mouse B16-F10 cells isografted IDO knockout C57BL/6 mouse at 25 mg/kg, ip qd for 5 days. The format is functional, organism-based. Also on record: dose 25 mg/kg.
Details: not given
In outline:
(§1)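 Mice given 1 × 10^5 B16-F10 melanoma cells s.c.; i.p. dosing at 25 mg/kg qd 5 days a week begins 7 days later and runs until the experiment ends. Tumors are measured by caliper twice weekly until control tumors reach ~5000 mm3. Data are mean tumor size ± SEM. Treated and untreated groups are compared at study end by two-tailed Mann–Whitney test.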
Take `CC1=CC(=O)c2ccccc2C1=O` [MENADIONE]: the outcome was inactive.

The next assay has as its target T1, Indoleamine 2,3-dioxygenase 1. Kind of assay: Inhibition of purified human recombinant IDO expressed in TREx cells.
Details: not given
The procedure, abridged: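 T-REx cells carrying doxycycline-inducible human IDO cDNA are seeded at 20000/well and induced 72 h with doxycycline. They are rinsed, then exposed in triplicate to serial dilutions in phenol red-free DMEM + 10% FBS for 18 h and TCA-fixed. Supernatant kynurenine is read with p-DMAB at 490 nm, corrected for SRB viability. IC50 is taken from a sigmoidal curve.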
Target sequence in this assay (P14902 whole entry): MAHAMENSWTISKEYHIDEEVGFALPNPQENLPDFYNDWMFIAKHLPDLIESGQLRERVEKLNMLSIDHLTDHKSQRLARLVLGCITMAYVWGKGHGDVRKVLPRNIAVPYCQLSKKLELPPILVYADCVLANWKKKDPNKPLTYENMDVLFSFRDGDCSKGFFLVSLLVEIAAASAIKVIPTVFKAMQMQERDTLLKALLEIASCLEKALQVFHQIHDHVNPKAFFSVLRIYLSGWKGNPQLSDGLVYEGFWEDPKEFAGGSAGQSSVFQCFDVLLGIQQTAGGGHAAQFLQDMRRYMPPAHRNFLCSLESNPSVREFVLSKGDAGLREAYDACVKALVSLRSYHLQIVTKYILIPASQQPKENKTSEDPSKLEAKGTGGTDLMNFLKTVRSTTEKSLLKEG
With `CC1(C)C=CC2=C(O1)C(=O)c1c(O)cccc1C2=O`, the concentration for half-maximal inhibition (IC50) was determined as 69000 nM. Take `CCCCNC1C2=C(OC(C)(C)C1O)C(=O)c1ccccc1C2=O` (trans isomer): the IC50 is 87000 nM.

Test system in the next assay: not listed separately
Kind of assay: Cytotoxicity against human TREx cells expressing doxycyclin-inducible IDO assessed as cell viability by SRB assay. The note with it: read-out: LD50 (the source's name). The format is functional. In outline:
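T-REx cells with inducible human IDO cDNA, seeded at 20000/well in DMEM + 10% FBS, induced 72 h with 20 ng/mL doxycycline, rinsed, then exposed to serial compound dilutions in phenol red-free DMEM + 10% FBS for 18 h, in triplicate.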
(The SRB assay estimates cell density from bound dye.)
For `CC1=CC(=O)c2ccccc2C1=O` [MENADIONE], the CC50 was found to be 126000 nM.

In another assay the test system is B16-F10. Kind of assay: Antitumor activity in mouse B16-F10 cells isografted C57BL/6 mouse at 25 mg/kg, ip qd for 5 days. The format is functional, organism-based. Also on record: dose 25 mg/kg.
Details: not given
In outline:
as §1
Turning to `CC1=CC(=O)c2ccccc2C1=O` [MENADIONE], the result was Active.

A further assay relates to B16-F10. Kind of assay: Antitumor activity in mouse B16-F10 cells isografted athymic NCr-nu/nu mouse at 25 mg/kg, ip qd for 5 days. It counts as functional, organism-based. Also on record: dose 25 mg/kg.
Details: not given
In outline:
as §1
As to `CC1=CC(=O)c2ccccc2C1=O` [MENADIONE], the result was inactive.
